# Test results taken from ChEMBL document CHEMBL3351536, “A new avenue toward androgen receptor pan-antagonists: C2 sterically hindered substitution of hydroxy-propanamides” (J Med Chem, 2014).
# Active and inactive are the calls of the source. No cut-off for these calls is given here.
# Experiments:
# CWR22R = assay: Inhibition of cell survival in human CWR22Rv1 cells after 144 hrs by TUNEL assay; type: functional, cell-based; conditions: 22Rv1, 144 h
# LNCaP [1] = assay: Inhibition of cell survival in (R)-bicalutamide-resisitant human LNCAP cells after 144 hrs by TUNEL assay; type: cell-based
# How it was run: (§1)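 Cells treated 144 h starting 24 h after seeding. Fixed in 1% paraformaldehyde then 70% ethanol, labeled with TUNEL mix (TdT, FITC-dUTP) for 60 min at 37 °C, counterstained with propidium iodide/RNase, and analyzed by flow cytometry for % apoptotic cells. For LNCaP and LNCaP-AR, compounds at 20 μM, three independent experiments.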
# [2] = biological target: T1, Androgen receptor (Homo sapiens) (UniProt P10275); assay: Effect on nuclear import of wild-type human androgen receptor expressed in COS7 cells at 10 uM after 1 hr by immunofluorescence analysis; type: cell-based; conditions: COS-7
# T1 sequence (whole entry): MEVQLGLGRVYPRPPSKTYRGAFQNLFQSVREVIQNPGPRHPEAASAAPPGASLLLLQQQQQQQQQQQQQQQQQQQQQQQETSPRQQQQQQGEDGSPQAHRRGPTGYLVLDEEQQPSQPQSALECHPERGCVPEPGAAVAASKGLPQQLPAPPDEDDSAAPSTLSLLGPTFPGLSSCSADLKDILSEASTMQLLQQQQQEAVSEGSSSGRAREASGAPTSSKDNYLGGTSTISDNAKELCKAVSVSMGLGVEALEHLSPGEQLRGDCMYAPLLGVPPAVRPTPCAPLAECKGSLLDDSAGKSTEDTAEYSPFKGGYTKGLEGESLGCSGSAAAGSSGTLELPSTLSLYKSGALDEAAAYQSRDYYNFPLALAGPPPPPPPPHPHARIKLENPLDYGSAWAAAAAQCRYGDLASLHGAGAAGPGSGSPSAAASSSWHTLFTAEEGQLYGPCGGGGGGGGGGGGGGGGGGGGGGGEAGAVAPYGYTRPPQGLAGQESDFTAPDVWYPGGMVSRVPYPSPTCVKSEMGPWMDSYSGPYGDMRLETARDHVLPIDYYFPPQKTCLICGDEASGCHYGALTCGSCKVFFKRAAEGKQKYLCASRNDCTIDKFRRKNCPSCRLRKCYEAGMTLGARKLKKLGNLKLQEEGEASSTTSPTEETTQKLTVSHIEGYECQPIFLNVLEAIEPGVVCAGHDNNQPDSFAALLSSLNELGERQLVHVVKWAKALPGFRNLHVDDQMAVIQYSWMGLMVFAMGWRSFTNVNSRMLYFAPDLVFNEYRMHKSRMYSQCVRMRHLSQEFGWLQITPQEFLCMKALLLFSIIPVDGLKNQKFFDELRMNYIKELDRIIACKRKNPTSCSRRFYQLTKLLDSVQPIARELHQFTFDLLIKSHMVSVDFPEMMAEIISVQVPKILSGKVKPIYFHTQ
# How it was run: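 Cos-7 cells on coverslips made quiescent, transfected with 1 μg pSG5-hAR, then stimulated with 10 nM R1881 for 60 min ± compounds. AR detected by immunofluorescence with anti-C19 antibody and Texas red secondary; nuclei stained with Hoechst.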
# Mus musculus = assay: Toxicity in human VCaP cells xenografted CD-1 nu/nu mouse assessed as body weight loss at 10 mg/kg, po for 4 consecutive weeks starting on day 35 of tumor implantation measured up to 100 days; type: organism-based; parameters: dose 10 mg/kg, route oral; conditions: in vivo, 2400 h
# How it was run: (§2)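 Male CD-1 nu/nu mice, 5–6 weeks old, injected s.c. in the flank with 10⁶ VCaP cells in 50% Matrigel/50% serum-free medium. When tumors reached 50–100 mg, mice were randomized, 5 per group. Daily oral gavage at 10 mg/kg for 4 weeks in 80% PEG-400/20% Tween-80; controls got vehicle. Tumor weight from caliper (a×b²/2) three times weekly; body weight monitored.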
# LNCaP-AR = assay: Induction of apoptosis in human LNCaP-AR cells expressing wild-type androgen receptor at 20 uM after 144 hrs by TUNEL assay; type: functional; how it was run: as §1
# LNCaP [3] = assay: Inhibition of R1881-induced migration of human LNCAP cells at 10 uM after 24 hrs by wound-healing assay; type: functional, cell-based
# How it was run: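 Confluent quiescent LNCaP monolayers scratched, washed, and given 10 nM R1881 ± 10 μM compound for 24 h. Wound closure assessed from phase-contrast images; four experiments.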
# [4] = biological target: T1, Androgen receptor (Homo sapiens); assay: Inhibition of androgen receptor in R1881-stimulated human LNCAP cells assessed as reduction in PSA mRNA level at 0.5 to 20 uM after 24 hrs by RT-PCR analysis; type: cell-based
# LNCaP [5] = assay: Induction of apoptosis in human LNCAP cells expressing mutant androgen receptor at 20 uM after 144 hrs by TUNEL assay; type: cell-based; how it was run: as §1
# [6] = biological target: T1, Androgen receptor (Homo sapiens); assay: Displacement of [3H]R1881 from androgen receptor in human LNCAP cells at 1 uM after 24 hrs by liquid scintillation counting; type: cell-based
# [7] = biological target: T1, Androgen receptor (Homo sapiens); assay: Inhibition of androgen receptor in R1881-stimulated (R)-bicalutamide-resisitant human LNCAP cells assessed as reduction in PSA mRNA level at 20 uM after 24 hrs by RT-PCR analysis; type: cell-based
# How it was run: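 LNCaP or LNCaP-Rbic cells (Rbic kept in 20 μM bicalutamide), 24 h after seeding, stimulated with 10 nM R1881 and treated 24 h with 10 or 20 μM compound. PSA mRNA measured by SYBR Green real-time RT-PCR in triplicate reactions, normalized to GAPDH and HPRT, expressed as fold over untreated. Two independent experiments.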
# [8] = biological target: T1, Androgen receptor (Homo sapiens); assay: Displacement of [3H]R1881 from androgen receptor in human LNCAP cells at 2 uM after 24 hrs by liquid scintillation counting; type: cell-based
# [9] = Growth inhibition of human VCaP cells after 144 hrs by SRB assay; type: functional
# How it was run: (§3)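 Cells exposed for 144 h starting 24 h after seeding, 5000 cells/well. SRB assay with OD read at 490 nm. Growth inhibition calculated as (ODtreated−ODzero)/(ODcontrol−ODzero)×100; OD below ODzero counted as cell killing. Octuplicate wells, three independent experiments; IG50 and LC50 taken from this calculation.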
# LNCaP [10] = assay: Effect on cell migration in serum-stimulated human LNCAP cells by transwell assay; type: ADME, cell-based
# LNCaP [11] = assay: Growth inhibition of human LNCAP cells expressing mutant androgen receptor after 144 hrs by SRB assay; type: cell-based; conditions: Homo sapiens, LNCaP, read-out: GI50; how it was run: as §3
# LNCaP [12] = assay: Inhibition of R1881-induced DNA synthesis in human LNCAP cells at 10 to 20 uM after 18 hrs by BrdU incorporation assay; type: functional, cell-based
# How it was run: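 Quiescent LNCaP cells on coverslips treated 18 h with 10 nM R1881 ± compound (10 or 20 μM), then pulsed with 100 μM BrdU. Incorporation scored by anti-BrdU immunofluorescence as % of total nuclei.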
# [13] = Inhibition of R1881-induced DNA synthesis in Androgen receptor-negative human DU145 cells at 10 to 20 uM after 18 hrs by BrdU incorporation assay; type: cell-based; conditions: du-145, 18 h
# [14] = Cytotoxicity against human PC3 cells after 144 hrs by SRB assay; type: cell-based; conditions: pc-3, 144 h; how it was run: as §3
# VCaP [15] = assay: Antitumor activity against human VCaP cells xenografted in CD-1 nu/nu mouse assessed as tumor regression at 10 mg/kg, po for 4 consecutive weeks starting on day 35 of tumor implantation measured after 100 days; type: functional, organism-based; parameters: dose 10 mg/kg; how it was run: as §2
# [16] = Growth inhibition of human LNCaP-AR cells expressing wild-type androgen receptor after 144 hrs by SRB assay; type: functional; how it was run: as §3
# LNCaP [17] = assay: Inhibition of R1881-induced migration of human LNCAP cells at 10 uM by transwell assay; type: functional, cell-based
# How it was run: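 Quiescent LNCaP cells on collagen-coated transwell filters, 24 h after seeding, treated with 10 nM R1881 ± 10 μM compound. Migrated cells stained with Hoechst and counted by fluorescence microscopy; data given as relative increase in migrated cells.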
# LNCaP [18] = assay: Cytotoxicity against human LNCAP cells expressing mutant androgen receptor assessed as reduction in cell viability; type: cell-based
# [19] = biological target: T1, Androgen receptor (Homo sapiens); assay: Inhibition of androgen receptor in human LNCAP cells assessed as reduction in PSA mRNA level at 0.5 to 20 uM after 24 hrs by RT-PCR analysis; type: cell-based
# [20] = Inhibition of cell survival in human VCaP cells after 144 hrs by TUNEL assay; type: cell-based; how it was run: as §1
# [21] = Cytotoxicity against african green monkey COS7 cells; type: cell-based; conditions: chlorocebus aethiops, cos-7
# VCaP [22] = assay: Antitumor activity against human VCaP cells xenografted in CD-1 nu/nu mouse assessed as tumor regression at 10 mg/kg, po for 4 consecutive weeks starting on day 35 of tumor implantation measured after 60 days; type: functional, organism-based; parameters: dose 10 mg/kg; how it was run: as §2
# DU-145 = assay: Cytotoxicity against human DU145 cells after 144 hrs by SRB assay; type: cell-based; conditions: du-145, 144 h; how it was run: as §3
# LNCaP [23] = assay: Growth inhibition of (R)-bicalutamide-resisitant human LNCAP cells after 144 hrs by SRB assay; type: functional; how it was run: as §3
structure (smiles),measurement,setting,value
N#Cc1ccc(C[C@](O)(CS(=O)(=O)c2ccc(F)cc2)C(=O)Nc2ccc(C#N)c(C(F)(F)F)c2)cc1,IC50,CWR22R,5 µM
same,Activity,LNCaP [1],Non-toxic
same,Activity,[2],inactive
same,Activity,Mus musculus,Non-toxic
same,Activity,LNCaP-AR,inactive
same,inhibition,LNCaP [3],Active
same,inhibition,[4],inactive
same,Activity,LNCaP [5],Non-toxic
same,inhibition,[6],60%
same,inhibition,[7],Active
same,inhibition,[8],65%
same,GI50,[9],1.42 µM
same,Activity,LNCaP [10],Non-toxic
same,GI50,LNCaP [11],1.6 µM
same,inhibition,LNCaP [12],Active
same,Activity,[13],Non-toxic
same,Activity,[14],Non-toxic
same,Activity,VCaP [15],Active
same,GI50,[16],4.9 µM
same,inhibition,LNCaP [17],Active
same,Activity,LNCaP [18],Non-toxic
same,inhibition,[19],Active
same,Activity,[20],Non-toxic
same,Activity,[21],Non-toxic
same,Activity,VCaP [22],Active
same,Activity,DU-145,Non-toxic
same,GI50,LNCaP [23],6.43 µM
